Assay results from ChEMBL document CHEMBL4513216, “Probing the Open Global Health Chemical Diversity Library for Multistage-Active Starting Points for Next-Generation Antimalarials” (ACS Infect Dis, 2020).

experiment: Toxicity liver stage against HepG2, at 10uM; assay type: cell-based; set-up: test concentration 10 uM, cell line HepG2-A16-CD81EGFP; conditions: human, HepG2-A16-CD81EGFP cells; read-out: INHIBITION
How it was run: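 Uninfected HepG2-A16-CD81EGFP cells, 3 × 10^3 per well, 1536-well, plated on prespotted compound at 10 μM final, parasite-free screening media added to match infected plates; puromycin 10 μM positive, DMSO 0.5% negative; run in parallel with 48 h PbLuc assay at 37 °C, 5% CO2; viability by CellTiter-Glo luminescence, normalized to controls.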

Row | SMILES | cytotoxicity at 10 µM [%]
1 | CC(C)c1noc(CN(Cc2ccccc2)C2CC2)n1 | 0.563
2 | Fc1cnc(N2CCO[C@H]3[C@H](OCC4CCOCC4)CC[C@@H]32)nc1 | 10.7
3 | Cc1noc(C)c1C(=O)NCCSCc1cccs1 | -4.89
4 | Cc1nc(O)c2c(n1)CCN(Cc1cc(C)sc1C)CC2 | -9
5 | O=C(NC1CCC1)[C@H]1C[C@H]2CN(CC3CC3)C[C@@H]1O2 | 7.55
6 | O=C(c1ccc(-c2ccccc2)[nH]c1=O)N1CCN(C2CC2)CC1 | 9.8
7 | Cc1nc(Cn2c3c(ccc2=O)CCN(CC2CC2)CC3)cs1 | 1.63
8 | CCn1cc(C(=O)Nc2cc(C(=O)OC)ccc2C(=O)OC)cn1 | -1.2
9 | COc1cc2c(cc1CN1CCn3c(CO)nnc3C1)CCC2 | -4.05
10 | O=C(c1ccnnc1)N1C[C@@H]2CC[C@H](Oc3cccc(F)c3)[C@@H]2C1 | 2.37
11 | c1cnn(CC2CN(c3ncnc4[nH]ccc34)CCO2)c1 (stereo not given) | -8.81
12 | O=C(NC1CCCN(CCCc2ccccc2)C1)C1=CCCCC1 (stereo not given) | -0.739
13 | CC(=O)NCC(=O)NC1CCc2nccn2C1 (stereo not given) | -6.99
14 | c1cc(COc2ccc(CNC3CCc4ncnn4C3)cc2)ccn1 (stereo not given) | -0.279
15 | O=C(c1ccsc1)N1CCC2(CC1)COCCN(Cc1ccncc1)C2 | -89.6
16 | Cc1oc(-c2nc(C#N)c(NC(C)C)o2)cc1S(=O)(=O)N1CCCCC1 | 4.28
17 | Cc1nc(NC(=O)c2c3c(nn2C2CCS(=O)(=O)C2)CCC3)sc1C (stereo not given) | -4.57
18 | CN(CCO)c1nc(-c2ccccn2)nc2c1CCNC2 | -4.12
19 | CCC(=O)N1CCC2(CC1)C(=O)N(Cc1cccnc1)CCN2C | 2.17
20 | COCC(NC(=O)c1cc[nH]n1)c1cccc(C(F)(F)F)c1 (stereo not given) | -10.7
21 | O=C(c1ccco1)N1CCOCC2(CCN(C3CCOCC3)C2)C1 (stereo not given) | 3.07
22 | CC(Cn1cncn1)NC(=O)Nc1ccc(COC2CCCC2)cc1 (stereo not given) | -1.47
23 | Cc1ccc(OCC(C)NS(=O)(=O)N(C)C)cc1 (stereo not given) | 8.81

Row | SMILES | cytotoxicity at 10 µM [%]
24 | CCN(CCc1nc2cc(C)ccc2[nH]1)C(=O)[C@@H](N)CCSC | -9.28
25 | NC(=O)c1cccc(CNCC=Cc2ccccc2)c1 | 5.62
26 | CN(Cc1ccccc1)CC1CC2(CO1)CN(c1nncs1)C2 (stereo not given) | 13.7
27 | Cc1ncsc1-c1nnc(C2CCN(Cc3ccccc3Cl)CC2)o1 | -6.86
28 | CC(C)c1ncncc1C(=O)NCCN1CCCC1 | -9.91
29 | Cc1occc(=O)c1OCC(=O)N1CCN(c2cccc(Cl)c2)CC1 | -1.18
30 | CC1(Cc2ccc(F)cc2)Cc2cc(C(=O)NCCO)ccc2O1 (stereo not given) | -2.89
31 | O=C1C[C@@H]2[C@H](CCN2Cc2ccccn2)N1Cc1ccncc1 | 4.53
32 | CCN(Cc1cc(Cl)c(O)c(OC)c1)Cc1nc(COC)no1 | 1.29
33 | CC(O)CNC(=O)CCc1nc2ncccc2[nH]1 (stereo not given) | -3.5
34 | CCOc1ccc(CN(C)C(=O)c2nc(N3CCCC3)ncc2Cl)cc1 | -33
35 | CCC(CN1CCN(C)CC1)NC(=O)C1(c2cccc(F)c2)CC1 (stereo not given) | 3.54
36 | Cc1ccc(C(=O)N2CCc3ncccc3C2)cc1N1CCNC1=O | -4.33
37 | Cn1cc(CN2CCOC(Cc3cccc(F)c3)C2)cn1 (stereo not given) | -2.62
38 | COC(=O)N1CCC(CNC(=O)C2CCN(S(C)(=O)=O)CC2)CC1 | -2.72
39 | O=C(Cc1cccnc1)NCCSc1ccccc1F | -6.45
40 | Cc1ccc(OCc2ccc(C(=O)O)s2)cc1C | 9.18
41 | CCCN(CCc1ccccn1)C(=O)Cn1cnnn1 | 2.52
42 | CC(=O)N1CCCC(Cc2cnc(C(=O)N3CCC(C)CC3)cn2)C1 (stereo not given) | 4.82
43 | COC(=O)c1oc(CNC(C)(C)c2ccc3c(c2)OCCO3)cc1C | 5.36
44 | Cc1cc(O)nc(C2CCCN(Cc3ccncc3)C2)n1 (stereo not given) | -2.81
45 | Cc1ccc(C(=O)N2C[C@@H]3CN(S(C)(=O)=O)CCO[C@@H]3C2)o1 | -2.42
